Data from ChEMBL document CHEMBL4251567 (Eur J Med Chem, 2018).

Tests used:
[1] = target: Histone deacetylase 1 (Homo sapiens) (UniProt Q13547); assay: Inhibition of HDAC1 in human HeLa-S3 cell lysates assessed as remaining activity at 1.6 x 10^-5 M preincubated for 15 mins followed by HDAC-Glo substrate addition measured after 30 to 40 mins by […] relative to control
Summary of the method: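 HDAC1 was captured from HeLa-S3 lysate (100 μg/mL) onto wells precoated with anti-HDAC1 antibody (10 μg/mL, carbonate buffer pH 9.4) and milk-blocked, 1 h at 4 °C, then washed. Inhibitor in DMSO was added in HDAC-Glo buffer for 15 min at room temperature. HDAC-Glo reagent was added and luminescence read after 30-40 min. Concentrations are final. No-antibody background subtracted; % of DMSO control.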

[2] = target: Histone deacetylase 1 (Homo sapiens) (UniProt Q13547); assay: Inhibition of HDAC1 in human HeLa-S3 cell lysates assessed as remaining activity at […] preincubated for 15 mins followed by HDAC-Glo substrate addition measured after 30 to 40 mins by […] relative to control
[3] = target: Histone deacetylase 3 (Homo sapiens) (UniProt O15379); assay: Inhibition of HDAC3 in human HeLa-S3 cell lysates assessed as remaining activity at 1.25 uM preincubated for 15 mins followed by HDAC-Glo substrate addition measured after 30 to 40 mins by […] relative to control
Summary of the method: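 Antibody-capture (ELISA-type) assay: HDAC antibody coated in carbonate/bicarbonate buffer pH 9.4, wells blocked with 5% milk in TBST. HeLa-S3 lysate added at 1 mg/mL for HDAC3, 1 h at 4 °C, then washed. Inhibitor in DMSO preincubated 15 min at RT in HDAC-Glo buffer. HDAC-Glo reagent added, luminescence read after 30-40 min. Concentrations are final. Background = no-antibody well; activity given as % of DMSO control.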

[4] = target: T1, Protein deacetylase HDAC6 (Homo sapiens) (UniProt Q9UBN7); assay: Inhibition of HDAC6 in human HeLa-S3 cell lysates assessed as remaining activity at 8 x 10^-7 M preincubated for 15 mins followed by HDAC-Glo substrate addition measured after 30 to 40 mins by […] relative to control
T1 sequence (whole entry): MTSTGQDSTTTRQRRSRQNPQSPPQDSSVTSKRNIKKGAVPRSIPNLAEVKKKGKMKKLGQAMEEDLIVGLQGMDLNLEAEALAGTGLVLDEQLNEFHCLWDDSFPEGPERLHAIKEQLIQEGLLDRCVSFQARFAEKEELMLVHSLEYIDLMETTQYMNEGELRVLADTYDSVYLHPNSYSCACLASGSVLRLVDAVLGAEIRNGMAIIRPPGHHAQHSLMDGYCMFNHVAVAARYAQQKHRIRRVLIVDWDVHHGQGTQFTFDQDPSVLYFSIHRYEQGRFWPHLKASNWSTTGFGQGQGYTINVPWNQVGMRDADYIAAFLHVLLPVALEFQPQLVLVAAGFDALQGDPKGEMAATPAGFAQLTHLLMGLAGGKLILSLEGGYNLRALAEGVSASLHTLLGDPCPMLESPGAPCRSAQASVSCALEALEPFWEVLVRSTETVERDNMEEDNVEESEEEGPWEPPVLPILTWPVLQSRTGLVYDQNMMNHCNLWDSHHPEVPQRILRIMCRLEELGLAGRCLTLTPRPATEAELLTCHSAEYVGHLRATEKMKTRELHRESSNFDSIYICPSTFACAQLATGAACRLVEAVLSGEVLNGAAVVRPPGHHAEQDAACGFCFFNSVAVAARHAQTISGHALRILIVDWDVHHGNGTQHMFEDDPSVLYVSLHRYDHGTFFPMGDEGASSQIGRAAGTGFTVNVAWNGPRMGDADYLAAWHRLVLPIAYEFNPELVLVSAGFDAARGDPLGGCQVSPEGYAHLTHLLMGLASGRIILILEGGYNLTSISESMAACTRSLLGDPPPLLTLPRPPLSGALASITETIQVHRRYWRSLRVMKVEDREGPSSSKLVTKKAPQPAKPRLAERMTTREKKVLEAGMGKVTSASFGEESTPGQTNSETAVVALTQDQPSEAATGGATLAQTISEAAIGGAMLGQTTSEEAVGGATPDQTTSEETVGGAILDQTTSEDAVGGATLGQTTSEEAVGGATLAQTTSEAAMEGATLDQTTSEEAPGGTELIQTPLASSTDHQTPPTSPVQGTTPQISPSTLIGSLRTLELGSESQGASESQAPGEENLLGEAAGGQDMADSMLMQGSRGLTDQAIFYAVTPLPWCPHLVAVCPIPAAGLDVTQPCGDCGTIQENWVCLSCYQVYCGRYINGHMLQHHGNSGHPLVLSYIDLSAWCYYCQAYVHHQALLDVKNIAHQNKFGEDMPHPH
Summary of the method: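 HDAC6 captured on an anti-HDAC6 antibody-coated plate (2 μg/mL, pH 9.4 carbonate buffer, milk-blocked). HeLa-S3 lysate loaded at 1 mg/mL, 1 h at 4 °C, then washed. 15 min RT preincubation with inhibitor in DMSO; HDAC-Glo reagent added, luminescence read at 30-40 min. Concentrations are final. Background = no-antibody well; values are % activity versus DMSO control.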

[5] = target: T2, Histone deacetylase 8 (Homo sapiens) (UniProt Q9BY41); assay: Inhibition of human recombinant full-length C-terminal His-tagged HDAC8 expressed in baculovirus infected Sf9 insect cell assessed as remaining activity at 8 x 10^-7 M preincubated for 15 mins followed by HDAC-Glo substrate addition measured after 30 mins by fluorimetric method rel;ative to control
T2 sequence (whole entry): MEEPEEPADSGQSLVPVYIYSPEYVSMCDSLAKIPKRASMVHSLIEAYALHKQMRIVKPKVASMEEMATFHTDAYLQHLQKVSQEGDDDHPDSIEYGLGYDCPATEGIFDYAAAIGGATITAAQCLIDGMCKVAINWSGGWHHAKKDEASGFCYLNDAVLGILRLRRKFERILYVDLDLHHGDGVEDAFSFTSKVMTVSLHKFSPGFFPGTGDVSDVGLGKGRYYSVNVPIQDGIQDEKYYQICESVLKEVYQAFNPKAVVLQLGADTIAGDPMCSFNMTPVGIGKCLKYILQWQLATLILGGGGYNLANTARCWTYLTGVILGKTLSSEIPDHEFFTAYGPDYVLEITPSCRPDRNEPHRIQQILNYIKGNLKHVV
Summary of the method: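 Recombinant HDAC8 (75 ng) preincubated 15 min at RT with inhibitor in DMSO in HDAC-Glo buffer. HDAC-Glo reagent added and luminescence read 30 min later. Background taken from a reaction without enzyme; activity as % of DMSO control.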

Chain of Histone deacetylase 1 (Homo sapiens) (Q13547 whole entry): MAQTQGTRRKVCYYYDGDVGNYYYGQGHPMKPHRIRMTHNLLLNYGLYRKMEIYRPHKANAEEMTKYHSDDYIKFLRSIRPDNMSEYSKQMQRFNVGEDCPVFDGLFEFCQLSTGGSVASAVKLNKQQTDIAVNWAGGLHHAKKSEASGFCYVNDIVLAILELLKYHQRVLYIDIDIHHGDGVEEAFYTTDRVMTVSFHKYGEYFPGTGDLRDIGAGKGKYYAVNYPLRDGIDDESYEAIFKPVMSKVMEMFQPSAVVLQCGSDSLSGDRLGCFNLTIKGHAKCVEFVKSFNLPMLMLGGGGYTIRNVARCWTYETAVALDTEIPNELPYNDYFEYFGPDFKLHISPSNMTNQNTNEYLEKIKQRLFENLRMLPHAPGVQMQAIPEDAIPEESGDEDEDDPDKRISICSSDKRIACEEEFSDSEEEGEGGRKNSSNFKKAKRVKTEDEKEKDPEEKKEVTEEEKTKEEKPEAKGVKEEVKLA
Chain of Histone deacetylase 3 (Homo sapiens) (O15379 whole entry): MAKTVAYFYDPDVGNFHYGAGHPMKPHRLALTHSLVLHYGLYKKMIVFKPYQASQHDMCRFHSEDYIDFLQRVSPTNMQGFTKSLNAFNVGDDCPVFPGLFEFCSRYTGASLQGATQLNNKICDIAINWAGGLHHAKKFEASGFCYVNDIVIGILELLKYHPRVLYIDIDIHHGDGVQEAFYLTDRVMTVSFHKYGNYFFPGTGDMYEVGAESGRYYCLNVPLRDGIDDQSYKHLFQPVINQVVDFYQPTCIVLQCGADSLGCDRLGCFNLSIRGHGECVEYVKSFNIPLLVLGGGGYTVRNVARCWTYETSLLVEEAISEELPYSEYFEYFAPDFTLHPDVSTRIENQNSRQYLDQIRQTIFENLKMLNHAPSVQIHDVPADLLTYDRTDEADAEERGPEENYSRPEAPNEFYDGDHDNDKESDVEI

## CCC(CCCC(=O)Nc1ccccc1)CCC(=O)NO (stereo not given)
[1]
  Activity: 19%
[2]
  Activity: 91%

## CCCCCCC(CCCC(=O)Nc1ccccc1)CCC(=O)NO (stereo not given)
[3]
  Activity: 100%

## O=C(CC[C@H](CCCC(=O)Nc1ccccc1)Cc1ccccc1)NO
[4]
  Activity: 16%
[5]
  Activity: 19%
